Measured values pooled from the literature.
Lines come from different studies, so protocols differ.
Target: Cytochrome P450 1A2 (CYP1A2, Homo sapiens, UniProt P05177)
Read-out: enzyme activity
Action: inhibitor
Residues used in one study (P05177 1-516): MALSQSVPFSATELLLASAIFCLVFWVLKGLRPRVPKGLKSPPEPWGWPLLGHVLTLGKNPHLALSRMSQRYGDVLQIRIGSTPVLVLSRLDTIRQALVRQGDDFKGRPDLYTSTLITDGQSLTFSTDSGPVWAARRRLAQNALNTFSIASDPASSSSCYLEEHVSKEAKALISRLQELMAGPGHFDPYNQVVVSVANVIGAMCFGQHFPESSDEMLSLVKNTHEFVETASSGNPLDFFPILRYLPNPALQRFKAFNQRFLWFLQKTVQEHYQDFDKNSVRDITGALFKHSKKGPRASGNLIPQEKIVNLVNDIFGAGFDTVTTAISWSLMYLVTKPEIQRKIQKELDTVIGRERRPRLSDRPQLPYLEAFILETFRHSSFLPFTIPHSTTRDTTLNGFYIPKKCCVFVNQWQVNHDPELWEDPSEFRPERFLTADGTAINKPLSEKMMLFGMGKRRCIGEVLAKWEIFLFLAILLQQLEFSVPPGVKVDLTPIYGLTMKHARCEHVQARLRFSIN

| method | species | matrix | time | pH | endpoint | value | Structure (SMILES) |
| --- | --- | --- | --- | --- | --- | --- | --- |
|  |  |  |  |  | IC50 | 1.8 µM | COc1ccn2c(Nc3ccccc3F)c(-c3ccncn3)nc2c1 |
|  |  |  | 6 min | pH 7.6 | Ki | 810 nM | C#Cc1cccc2oc(-c3ccccc3)cc(=O)c12 |
|  | human | liver microsomes |  | pH 7.4 | Ki | 7100 nM | Cc1cc(C)c2c(c1)[C@@H](N(Cc1cc(C(F)(F)F)cc(C(F)(F)F)c1)c1nnn(C)n1)CCCN2C[C@H]1CC[C@H](C(=O)O)CC1 |
|  |  |  | 6 min | pH 7.6 | Ki | 520 nM | C#Cc1ccc2c(=O)cc(-c3ccccc3)oc2c1 |
| fluorescence |  |  |  |  | IC50 | 112 µM | COc1ccc2[nH]c([S+]([O-])Cc3ncc(C)c(OC)c3C)nc2c1 (stereo not drawn) |
| fluorescence |  |  |  | pH 7.4 | IC50 | 557 µM | CC1=CC(=O)C(C(C)C)=CC1=O |
| fluorescence |  |  |  |  | IC50 | 1 µM | CC(CN1c2ccccc2Sc2ccccc21)N(C)C (stereo not drawn) |
| fluorescence |  |  |  |  | IC50 | > 10 µM | NS(=O)(=O)NCCNc1nonc1C(=NO)Nc1ccc(F)c(Br)c1 |
|  |  |  |  |  | IC50 | > 10 µM | COc1ccc2c(Cc3ccccc3F)c3n(c(=O)c2c1OC)CCc1cc2c(cc1-3)OCO2 |
|  | human | liver microsomes | 10 min |  | IC50 | 20.8 µM | N#Cc1ccnc(Oc2nn([C@H]3C[C@H](F)C3)c3ncnc(N)c23)c1 |
|  |  |  |  |  | IC50 | > 10 µM | COc1ccc2c(Cc3ccccc3F)c3[n+](cc2c1OC)CCc1cc2c(cc1-3)OCO2 |
|  |  |  |  |  | IC50 | > 100 µM | C[C@H]1CN(c2n[nH]c3nc(N[C@H]4CC[C@H](NS(=O)(=O)CCC(F)(F)F)CC4)ncc23)CCO1 |
